According to the M2OR odorant receptor database:

Target: T1, OR2T4 (Homo sapiens) (UniProt Q8NH00)
T1 sequence (whole entry): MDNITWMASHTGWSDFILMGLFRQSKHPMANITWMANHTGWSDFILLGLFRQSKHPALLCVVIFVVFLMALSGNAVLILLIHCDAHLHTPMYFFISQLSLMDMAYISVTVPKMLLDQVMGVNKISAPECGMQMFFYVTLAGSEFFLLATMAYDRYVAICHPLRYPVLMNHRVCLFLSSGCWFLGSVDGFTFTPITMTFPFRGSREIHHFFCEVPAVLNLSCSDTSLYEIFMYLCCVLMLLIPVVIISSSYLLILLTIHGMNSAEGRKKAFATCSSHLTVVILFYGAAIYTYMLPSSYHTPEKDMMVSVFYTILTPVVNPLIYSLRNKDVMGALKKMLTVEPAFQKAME
Details: stereoisomer not certain
In short: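 Whether a receptor–molecule pair is responsive (active) rests on the original authors' judgment that its measured signal was statistically different from baseline. Pairs without that judgment are non-responsive (inactive). Sources used varied assay methods, commonly transient luciferase assays in mammalian cell lines.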
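Further: active if original authors judged signal statistically different from baseline.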

Odorant receptor agonist call, active:
CC(C=O)Cc1ccc(C(C)(C)C)cc1 (stereo not given)

Odorant receptor agonist call, inactive:
CCCCC(=O)C(C)=O
Cc1cccc(C)c1C
CCCCCCCCCC(=O)OCC
CCCCCCCCCCCCCC(=O)OC
CCCCCCCCCCCCCCCC(=O)OCC
CCC(O)CC
CCCCCCCCCCCCO
C=C(C)C1CC=C(C)CC1 (stereo not given)
CCCCOCC(C)O (stereo not given)
CCCCCCCCCCCCCCCC(=O)OC
CC(=O)O
CCCO
CCC(C)CO (stereo not given)
CCCCCCCCCCCCCCC(=O)O
CCCCCCCCCCCCCC(=O)O
CCCCCCCCCC(=O)OC
CCCCCCCCCCCCCCCC(=O)[O-].[H+]
C=C1CCC2CC1C2(C)C (stereo not given)
CCCCCCCCCCCCCC(=O)OCC
CC(C)(C)c1ccccc1
Cc1cnc(C)cn1
CCCCCCCCCCCC(=O)O
CCCCCCCC(=O)OCC
CCCCCCCCCCCCCCCCCC(=O)OCC
CCCCCCCCCCCC(=O)OCC
CCCCCCCC(=O)[O-].[H+]
O=c1ccc2ccccc2o1
CCCCCCCCCCCCCCCCCC(=O)OC
COc1ccc2[nH]cc(CCNC(C)=O)c2c1
CC(O)C(=O)[O-].[H+] (stereo not given)
CC(CC=O)c1ccccc1 (stereo not given)
CCCCCCCCO
CCCCCCC(=O)[O-].[H+]
CCCCCCCCCCCCCCCCCC(=O)[O-].[H+]
CCCCCCCCCCCC(=O)OC
CCCC(=O)CC
CC(C)=CCCC(C)=CCCC(C)=CCO
CCCCCCCC(=O)OC
CCC(=O)O
